Laboratory results reported in ChEMBL document CHEMBL1153760, “Identification and structure-activity relationships of chromene-derived selective estrogen receptor modulators for treatment of postmenopausal symptoms” (J Med Chem, 2009).
Calls of active or inactive are those of the source. The calls are words filed in the database; no cut-off is given here.

What was measured:
[1] = system: Rattus norvegicus; assay: Metabolite Cmax in rats after 10 mg/kg JNJ-26529126 oral dose; assay type: ADME, organism-based; design: dose 10 mg/kg, route oral; conditions: in vivo
How it was run: (§1)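 Single-dose rat pharmacokinetics. IV dosing at 1-3 mg/kg as a solution in 10% β-cyclodextrin; oral gavage at 10 mg/kg as a uniform suspension in 0.5% methylcellulose. Blood (0.5 mL) collected into heparinized tubes by orbital sinus puncture after dosing. Plasma extracted into acetonitrile with an internal standard and analysed by LC-MS-MS against standards to obtain PK parameters.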

[2] = species on record: Rattus norvegicus; assay: animal or person; assay type: functional; conditions: Uterus, 72 h, route oral
[3] = system: Rattus norvegicus; assay: Metabolite Cmax in rats after 10 mg/kg JNJ-1968990 oral dose; assay type: ADME, organism-based; design: dose 10 mg/kg, route oral; conditions: in vivo; how it was run: as §1
[4] = system: Rattus norvegicus; assay: Metabolic stability in rat assessed as (R)-5-[4-(2-Dimethylamino-ethoxy)-phenyl]-11,12-dihydro-5H-6,13-dioxa-benzo[3,4]cyclohepta[1,2-a]naphthalene-2,8-diol Tmax at 10 mg/kg, po administered as single dose by LC-MS/MS analysis; assay type: ADME, organism-based; design: dose 10 mg/kg, route oral; conditions: in vivo; how it was run: as §1
[5] = target: T1, Estrogen receptor (Homo sapiens, UniProt P03372); assay: Displacement of radiolabeled estrogen from estrogen receptor alpha by scintillation counting
T1 sequence (P03372 whole entry): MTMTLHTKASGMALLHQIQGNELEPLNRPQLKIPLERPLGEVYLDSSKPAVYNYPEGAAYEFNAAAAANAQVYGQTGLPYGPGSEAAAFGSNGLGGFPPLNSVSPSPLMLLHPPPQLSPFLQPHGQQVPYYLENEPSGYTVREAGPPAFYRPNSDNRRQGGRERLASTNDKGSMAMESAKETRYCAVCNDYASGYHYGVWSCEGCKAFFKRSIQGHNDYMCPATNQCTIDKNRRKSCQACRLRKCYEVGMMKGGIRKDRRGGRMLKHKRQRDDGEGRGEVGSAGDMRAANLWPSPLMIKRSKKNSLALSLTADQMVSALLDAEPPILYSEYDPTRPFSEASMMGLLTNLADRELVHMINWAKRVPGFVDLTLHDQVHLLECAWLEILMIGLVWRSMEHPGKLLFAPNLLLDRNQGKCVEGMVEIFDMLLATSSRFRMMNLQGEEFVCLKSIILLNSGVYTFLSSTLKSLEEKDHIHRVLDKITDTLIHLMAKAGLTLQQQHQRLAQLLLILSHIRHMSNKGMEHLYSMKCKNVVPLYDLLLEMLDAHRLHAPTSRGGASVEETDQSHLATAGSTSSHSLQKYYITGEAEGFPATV

[6] = Tmax in rat at 10 mg/kg, po administered as single dose by LC-MS/MS analysis; assay type: ADME, organism-based; design: dose 10 mg/kg, route oral; conditions: in vivo; how it was run: as §1
[7] = AUC in rat at 10 mg/kg, po administered as single dose by LC-MS/MS analysis; assay type: ADME, organism-based; design: dose 10 mg/kg, route oral; conditions: plasma; how it was run: as §1
[8] = system: Rattus norvegicus; assay: Metabolite Cmax in rats after 10 mg/kg JNJ-26529152 oral dose; assay type: ADME, organism-based; design: dose 10 mg/kg, route oral; conditions: in vivo; how it was run: as §1
[9] = system: Rattus norvegicus; assay: Metabolite Cmax in rats after 2 mg/kg JNJ-1968990 intravenous dose; assay type: ADME, organism-based; design: dose 2 mg/kg, route intravenous; conditions: in vivo; how it was run: as §1
[10] = Oral bioavailability in rat at 10 mg/kg administered as single dose by LC-MS/MS analysis; assay type: ADME, organism-based; conditions: in vivo; how it was run: as §1
[11] = Half life in rat at 10 mg/kg, po administered as single dose by LC-MS/MS analysis; assay type: ADME, organism-based; design: dose 10 mg/kg, route oral; conditions: in vivo; how it was run: as §1
[12] = system: Rattus norvegicus; assay: Metabolic stability in rat assessed as (R)-5-[4-(2-Dimethylamino-ethoxy)-phenyl]-11,12-dihydro-5H-6,13-dioxa-benzo[3,4]cyclohepta[1,2-a]naphthalene-2,8-diol Tmax at 2 mg/kg, iv administered as single dose by LC-MS/MS analysis; assay type: ADME, organism-based; design: dose 2 mg/kg, route intravenous; conditions: in vivo; how it was run: as §1
[13] = system: Rattus norvegicus; assay: Decrease in bone resorption in ovariectomized rat assessed as decrease in urine deoxypyridinoline level at 0.1 mg/kg, po administered daily measured after 2 weeks; assay type: functional, organism-based; design: dose 0.1 mg/kg
How it was run: (§2)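 Adult (>6 months) female rats, housed singly on a casein-based diet, ovariectomized under sterile conditions and anesthesia; 6-14 per group. From 24 h after surgery, daily oral gavage of an aqueous suspension in 0.5% Methocel for 2 or 6 weeks. […] Urine deoxypyridinoline measured as bone-resorption marker.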

[14] = system: Rattus norvegicus; assay: Increase in uterine weight in po dosed ovariectomized rat osteopenia model administered daily measured after 2 weeks; assay type: functional, organism-based
[15] = Cmax in rats after 10 mg/kg oral dose; assay type: ADME, organism-based; design: dose 10 mg/kg, route oral; conditions: rat, in vivo; how it was run: as §1
[16] = target: T1, Estrogen receptor; assay: Antagonist activity at estrogen receptor in human Ishikawa cells assessed as 17-beta-estradiol-induced alkaline phosphatase activity after 3 days by chemiluminescence assay; assay type: functional, cell-based
[17] = target: Estrogen receptor beta (Homo sapiens, UniProt Q92731); assay: Inhibition of fluormone ES2 binding to estrogen receptor beta after 1 hr by fluorescence polarization assay
[18] = system: Rattus norvegicus; assay: Metabolic stability in rat assessed as 2-Methoxy-5R-(-)-[4-(2-piperidin-1-ylethoxy)-phenyl]-11,12-dihydro-5H-6,13-dioxabenzo[3,4]cyclohepta[1,2-a]-naphthalen-8-ol Tmax at 10 mg/kg, po administered as single dose by LC-MS/MS analysis; assay type: ADME, organism-based; design: dose 10 mg/kg, route oral; conditions: in vivo; how it was run: as §1
[19] = system: Rattus norvegicus; assay: Decrease in plasma cholesterol level in po dosed ovariectomized rat osteopenia model administered daily measured after 2 weeks; assay type: functional, organism-based
[20] = system: Rattus norvegicus; assay: Estrogenic activity in ovariectomized rat assessed as minor increase in uterine epithelial thickness at 0.1 to 1 mg/kg, po administered daily measured after 6 week by immunohistochemical analysis; assay type: functional, organism-based
[21] = system: Rattus norvegicus; assay: Decrease in bone resorption in ovariectomized rat assessed as decrease in urine deoxypyridinoline level at 0.1 to 1 mg/kg, po administered daily measured after 2 weeks; assay type: functional, organism-based; how it was run: as §2
[22] = system: Rattus norvegicus; assay: Metabolic stability in rat assessed as 2-Methoxy-5R-(-)-[4-(2-piperidin-1-ylethoxy)-phenyl]-11,12-dihydro-5H-6,13-dioxabenzo[3,4]cyclohepta[1,2-a]-naphthalen-8-ol Tmax at 2 mg/kg, iv administered as single dose by LC-MS/MS analysis; assay type: ADME, organism-based; design: dose 2 mg/kg, route intravenous; conditions: in vivo; how it was run: as §1
[23] = system: Rattus norvegicus; assay: Increase in vaginal secretion in ovariectomized rat at 0.1 to 1 mg/kg, po administered daily measured after 2 weeks by cytology analysis; assay type: functional, organism-based
How it was run: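 Ovariectomized adult female rats dosed daily by oral gavage (0.5% Methocel suspension) for 2 or 6 weeks from 24 h after surgery. Vaginal fluid collected with a cotton swab and its absolute weight determined per animal.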

[24] = system: Rattus norvegicus; assay: Increase in vaginal fluidity in ovariectomized rat at 1.4 mg/kg, po administered daily measured after 6 weeks by cytology analysis; assay type: functional, organism-based; design: dose 1.4 mg/kg
[25] = system: Rattus norvegicus; assay: Metabolic stability in rat assessed as 8-Methoxy-6R-(-)-[4-(2-piperidin-1-ylethoxy)phenyl]-11,12-dihydro-5H-6,13-dioxabenzo[3,4]cyclohepta-[1,2-a]naphthalen-2-ol Tmax at 2 mg/kg, iv administered as single dose by LC-MS/MS analysis; assay type: ADME, organism-based; design: dose 2 mg/kg, route intravenous; conditions: in vivo; how it was run: as §1
[26] = system: Rattus norvegicus; assay: Metabolic stability in rat assessed as 8-Methoxy-6R-(-)-[4-(2-piperidin-1-ylethoxy)phenyl]-11,12-dihydro-5H-6,13-dioxabenzo[3,4]cyclohepta-[1,2-a]naphthalen-2-ol Tmax at 10 mg/kg, po administered as single dose by LC-MS/MS analysis; assay type: ADME, organism-based; design: dose 10 mg/kg, route oral; conditions: in vivo; how it was run: as §1

Chain of Estrogen receptor beta (Q92731 whole entry): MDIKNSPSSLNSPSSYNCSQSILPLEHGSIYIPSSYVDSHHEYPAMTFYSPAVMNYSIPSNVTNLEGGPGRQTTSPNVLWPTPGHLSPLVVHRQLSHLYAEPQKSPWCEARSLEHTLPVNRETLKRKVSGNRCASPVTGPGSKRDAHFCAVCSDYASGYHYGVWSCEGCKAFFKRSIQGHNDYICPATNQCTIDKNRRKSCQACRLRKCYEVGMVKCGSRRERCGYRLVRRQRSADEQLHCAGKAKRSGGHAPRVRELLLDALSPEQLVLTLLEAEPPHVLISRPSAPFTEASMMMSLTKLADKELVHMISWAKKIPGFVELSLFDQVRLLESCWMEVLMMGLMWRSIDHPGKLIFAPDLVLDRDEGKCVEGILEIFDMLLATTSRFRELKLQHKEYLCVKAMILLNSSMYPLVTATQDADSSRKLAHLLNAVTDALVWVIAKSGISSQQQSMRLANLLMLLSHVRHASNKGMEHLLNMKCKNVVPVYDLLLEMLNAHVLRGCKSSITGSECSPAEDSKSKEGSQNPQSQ

| Cmax_metabolite [3] | IC50 [5] | Tmax [6] | AUC [7] | Cmax_metabolite [9] | bioavailability [10] | half-life [11] | Cmax [15] | IC50 [16] | IC50 [17] | SMILES | inhibition in vivo at 1 mg/kg [2] | Activity [14] | Activity [19] | Activity [20] | Activity [21] | other results |
| --- | --- | --- | --- | --- | --- | --- | --- | --- | --- | --- | --- | --- | --- | --- | --- | --- |
| 0.0039 µg/mL | 1.1 nM | 5 h | 1.01 µg·h/mL | 0.0016 µg/mL | 11% | 4.8 h | 0.091 µg/mL | 0.2 nM | 21 nM | Oc1ccc2c(c1)O[C@H](c1ccc(OCCN3CCCCC3)cc1)C1=C2CCOc2cc(O)ccc21 | 135% | inactive | – | – | – | Cmax_metabolite [1]: 0.014 µg/mL; Tmax [4]: 6 h; Cmax_metabolite [8]: 0.012 µg/mL; Tmax [12]: 8 h; Activity [13]: Active |
| 0.0914 µg/mL | 5.8 nM | 6 h | 6.73 µg·h/mL | 0.0152 µg/mL | 61% | 18.6 h | 0.228 µg/mL | 76 nM | 99 nM | COc1ccc2c(c1)OCCC1=C2[C@@H](c2ccc(OCCN3CCCCC3)cc2)Oc2cc(O)ccc21 | 130% | inactive | Active | Active | Active | Tmax [18]: 8 h; Tmax [22]: 8 h; Activity [23]: inactive; Activity [24]: Active |
| 0.0333 µg/mL | 9 nM | 6 h | 6.92 µg·h/mL | 0.0076 µg/mL | 58% | 19.8 h | 0.219 µg/mL | 259 nM | 7 nM | COc1ccc2c(c1)O[C@H](c1ccc(OCCN3CCCCC3)cc1)C1=C2CCOc2cc(O)ccc21 | 99% | inactive | Active | Active | Active | Tmax [25]: 8 h; Tmax [26]: 6 h |
